A selection follows.
Apaf1 activ – human Apaf-1 activation; actives 0.31% (n = 330,000); Apaf-1 apoptosome caspase-3 activation, DEVD-Rh110 fluorescence; stronger effect = lower value; AID 489031; O14727; activity change, negative = activation, % at 20 µM;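 active = activity change at or below -40% at 20 µM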
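Schedule: 30 min preincubation, 50 min reaction, room temperature / System: biochemical Apaf-1 apoptosome reconstitution / Medium: 20 mM HEPES pH 7.5 with CHAPS, BSA / Evaluation: Caspase-3 cleavage activity downstream of Apaf-1 activation / Detection: Caspase-3-released Rh110 fluorescence, 540 nm emission, 480 nm excitation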
Rh110 interf act – counter-screen for Apaf-1 activators: fluorescence interference; shares compounds with Apaf1 activ; Rh110 fluorescence interference, quenched caspase reaction, Ex480/Em540; fluorescence interference (activity change), % at 20 µM, hits read low; 980 tested, under 10 active; AID 504616;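 active = mean activity change at or below -40% when tested at 20 µM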
Apaf-1 act conf2 – Apaf-1 (human) activation, single-dose confirmed. shares compounds with Apaf1 activ. reconstituted apoptosome caspase-3 activity, DEVD-Rh110 fluorescence; stronger effect = lower value. activity change, negative = activation, % at 20 µM. actives 5% (n = 980). AID 504617;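 active = mean activity change at or below -40%, meaning activation of 40% or more, at 20 µM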
Fluor interf act – Apaf-1 activator counter-screen fluorescence artifact. 55 tested, under 10 active. fluorescence interference counterscreen, Apaf-1 activator assay. AID 588592. shares compounds with Apaf1 activ. EC50, µM; call rule not given here
The depositor's hits bear a star; nt = not tested or not shown.

SMILES	Apaf1 activ	Rh110 interf act	Apaf-1 act conf2	others
Nc1ncc2[nH]cnc2n1	-4	nt	nt
C=C[C@@H]1CN2CCC1C[C@@H]2[C@@H](O)c1ccnc2ccc(OC)cc12 (some centres undefined)	1	nt	nt
Cc1cc(NC(=O)CCSc2ccccc2)ccc1Br	-65*	15	22
CCC1=NNc2cccc3c(OC)ccc1c23	52	nt	nt
O=C(OCC(=O)N1CCN(S(=O)(=O)c2ccc(Cl)cc2)CC1)c1ccc([N+](=O)[O-])o1	69	nt	nt
CCCCOc1cc(C(=O)OCCN(CC)CC)ccc1N	3	nt	nt
CCOc1cccc2sc(N(CCCN(C)C)C(=O)c3ccc(S(=O)(=O)N(CC)Cc4ccccc4)cc3)nc12	67	nt	nt
CC(C)[C@H](CN1CCC[C@H]1CN1C(N)=NC[C@@H]1Cc1ccccc1)N1C[C@@H](Cc2ccccc2)N(CCc2ccc(Cl)c(Cl)c2)C1=N	82	nt	nt
CCOC(=O)c1nn(-c2ccc(C)c(C)c2)c(=O)c2c(N)scc12	56	nt	nt
c1cc2c3c(cccc3c1)NC1(CCC3(CC1)Nc1cccc4cccc(c14)N3)N2	40	nt	nt
Cc1ccc(NC(=O)c2ncn(CC(=O)N[C@H](CO)Cc3c[nH]c4ccccc34)n2)cc1C	74	nt	nt
CCCCCCc1cc2cc(-c3nnc(-c4ccccc4OC)o3)c(=O)oc2cc1O	62	nt	nt
COc1ccccc1N1CCN(C(=O)c2ccc3c(Cl)c4c(nc3c2)CCCC4)CC1	41	nt	nt
COc1ccccc1-n1ccnc1SCC(=O)NCc1ccco1	-146*	16	19
COc1cccc2c1[C@@H]1CN(CCCCn3c(=O)[nH]c4c(sc5ncc(-c6ccccc6)nc54)c3=O)C[C@@H]1CO2	48	nt	nt
NNC(=O)c1ccc(Cn2cc(Br)c(N)n2)cc1	-40*	4	5
c1ccc(-c2c(-c3ccccc3)n(Cc3ccco3)c3ncnc(NCCCn4ccnc4)c23)cc1	42	nt	nt
CSc1ccccc1NC(=O)c1cc(-c2ccc3c(c2)OCO3)on1	-197*	10	8
COc1ccc2cc3cc(C(=O)NCCCN4CCc5ccccc5C4)sc3nc2c1	42	nt	nt
Cc1cc(O)c(C(C)C)cc1N=Cc1cc([N+](=O)[O-])ccc1O	44	nt	nt
CCOc1cc(C)c(S(=O)(=O)Nc2ccc(Cl)cn2)cc1C	-40*	5	14
O=c1cc(-c2cccc([N+](=O)[O-])c2)[nH][nH]1	68	nt	nt
COc1cccc(Cn2cnc3c(NS(=O)(=O)c4ccc(Cl)cc4Cl)c(C)c(C)cc32)c1	-66*	10	25
CCOC(=O)N1CCN(C2=C(NS(=O)(=O)c3ccccc3)C(=O)c3ccccc3C2=O)CC1	48	nt	nt
CCN(CC)c1nc(OCCNC(=O)Nc2ccccc2)nc(N(CC)CC)n1	-52*	-2	17
SMILES	Apaf1 activ	Rh110 interf act	Apaf-1 act conf2	others
CCCCCc1ccc(OCCCC[n+]2ccc(C)cc2)c(CCCCC)c1	56	nt	nt
COc1cc(CNc2ccc(N3CCOCC3)cc2)cc(Br)c1OC	-85*	3	2
O=C1Cc2ccccc2C(=O)N1Cc1ccccc1	52	nt	nt
Cc1ccc(C(=O)NCCN2C3=NC[C@H](C)N3C[C@H]2Cc2ccc(O)cc2)cc1Br	-440*	0	8
CC(=O)N(C)C1=C(O)c2ccccc2C(=O)C1=O	40	nt	nt
Cn1c(C(=O)NCCN2CCCCCC2)cc2c(=O)n(C)c3ccccc3c21	43	nt	nt
Cc1cccc(NC2=C(NC(=O)c3ccccc3)C(=O)c3ccccc3C2=O)c1	73	nt	nt
O=C(CCS(=O)(=O)c1ccc(Br)cc1)NCc1ccco1	-88*	9	-51*	Fluor interf act=>100
CCCC(C)NC(=O)c1cc(C(=O)OC)cc([N+](=O)[O-])c1 (centres undefined)	-108*	-2	11
CC[C@@H](C)[C@@H]1CN([C@@H](CN2CCC[C@H]2CN2C(N)=NC[C@H]2CC(C)C)C(C)C)C(=N)N1CCc1ccc(Cl)c(Cl)c1	63	nt	nt
Cc1cccc(C(=O)NC2C(=O)NNC2c2ccc(Cl)cc2)c1 (centres undefined)	54	nt	nt
CN(C)CCCNS(=O)(=O)c1ccc(N2CCC(c3ccc(Cl)cc3)=N2)cc1	73	nt	nt
COc1cc2sc3cc(NCC[C@@H]4CCCN4C)ccc3c(=O)c2cc1OC	55	nt	nt
CCCCNC(=O)C(C1CCCCC1)N(CCN(C)C)C(=O)CCCN1C(=O)NC(c2ccc(-c3ccccc3)cc2)C(C(=O)OCc2ccccc2)=C1C (centres undefined)	64	nt	nt
O=C1N=C(N2CCN(Cc3ccccc3)CC2)S/C1=C/c1cccs1	-408*	11	20
CCCCCCCCCCOC(=O)Cn1c(COc2cccc(C)c2)[n+](C)c2ccccc21	79	nt	nt
C#CCOCCOCCOCCNc1nc(N2CCN(C(=O)[C@H]([C@@H](C)CC)n3cc([C@@H](N)CC(C)C)nn3)CC2)nc(N2CCN(C(=O)[C@H](Cc3cc4ccccc4[nH]3)n3cc([C@@H](N)CC(C)C)nn3)CC2)n1	58	nt	nt
CCNC1=C(Cl)C(=O)c2ccccc2C1=O	51	nt	nt
C1CCC(C(CC2CCCCN2)C2CCCCC2)CC1 (centres undefined)	60	nt	nt
CCc1sc(NC(=O)CCC(=O)O)nc1-c1cc2ccccc2oc1=O	-223*	3	3
CN1CCN(c2ccc(NC(=O)c3ccc(-c4ccc(Br)cc4)o3)cc2)CC1	45	nt	nt
COc1ccc2cc1Oc1ccc(cc1)C[C@H]1c3c(cc4c(c3Oc3cc5c(cc3OC)CCN(C)[C@@H]5C2)OCO4)CCN1C	49	nt	nt
Cc1cccc(N(Cc2ccccc2)C(=O)C2CCN(C(=O)c3ccccc3C)CC2)c1	48	nt	nt
CC1CC(C)(C)NC(=O)O1 (centres undefined)	-88*	5	10
CCC[C@@H](CN1CCC[C@H]1CN1C(N)=NC[C@H]1CC(C)C)N1C[C@@H]([C@H](C)CC)N(CCCC2CCCC2)C1=N	53	nt	nt
SMILES	Apaf1 activ	Rh110 interf act	Apaf-1 act conf2	others
COc1ccc(C)cc1NC(=O)CN1C(=O)C2CC=CCC2C1=O (centres undefined)	-315*	1	9
CCC(C)(C(=O)NC1CCCC1)N(C(=O)c1ccccn1)c1ccc(C)cc1 (centres undefined)	-78*	6	14
Oc1ccc(N=Cc2ccc(-c3cccs3)s2)cc1	96	nt	nt
COc1cc2sc3ccc(-c4ccc(N(C)C)nc4)cc3c(=O)c2cc1OC	44	nt	nt
CCOC(=O)c1c(-c2ccc(OC)cc2)oc2cc(Br)c(O)cc12	-62*	-1	-28
O=C(O)CCNc1cc(N2CCN(C(=O)c3ccco3)CC2)c2noc3c2c1C(=O)c1ccccc1-3	81	nt	nt
CC(=O)c1ccc(NC(=O)c2ccc3nc(-c4ccco4)c(-c4ccco4)nc3c2)cc1	52	nt	nt
CC(C)N(C(=O)Nc1ccc2nsnc2c1)C(C)C	97	nt	nt
Cc1cccc(OCCCC(=O)NNC(=O)CCN2CCN(c3ccccc3)CC2)c1	-630*	-2	12

Assay outcomes: PubChem BioAssay, Sanford-Burnham Center for Chemical Genomics
